Results reported in PubChem BioAssay AID651999 (Sanford-Burnham Center for Chemical Genomics, 2013).
Screen size: about 360,000 compounds; about 1,400 (0.39%) were called active.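 How the source made its calls: active means pattern-corrected inhibition above about 35%, with an unprinted fluorescence ratio check between 0.5 and 1.5 (limit read from the data, passing the limit was not always enough); inactive means the rest.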 The entries come from a sample that favours actives as a whole.

target: COP9 signalosome complex subunit 5 (Homo sapiens) (UniProt Q92905); test: CSN5 deneddylase inhibitors on cullin-RING ligase – biochemical, fluorescence polarization, uHTS, primary screen (AID 651999); conditions: Purified CSN, SCF-Nedd8-OG deneddylation, at 12.5 µM, hits give high values;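 further: 0% = enzyme with substrate and 100% = substrate without enzyme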
Outline: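 Material: human Csn5 produced in HEK293T cells; Input: enzyme 0.24 nM; Reagent: SCFSkp2-Nedd8OG substrate at 10 nM final; Dosing: 12.5 µM compound; Incubation: 90 min reaction at room temperature; Detection: fluorescence polarization of the substrate; Evaluation: % inhibition of substrate cleavage by Csn5; Control set: substrate-only high control, full reaction low control.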

COP9 signalosome complex subunit 5 (Homo sapiens), sequence (Q92905 whole entry, looked up, one chain of several): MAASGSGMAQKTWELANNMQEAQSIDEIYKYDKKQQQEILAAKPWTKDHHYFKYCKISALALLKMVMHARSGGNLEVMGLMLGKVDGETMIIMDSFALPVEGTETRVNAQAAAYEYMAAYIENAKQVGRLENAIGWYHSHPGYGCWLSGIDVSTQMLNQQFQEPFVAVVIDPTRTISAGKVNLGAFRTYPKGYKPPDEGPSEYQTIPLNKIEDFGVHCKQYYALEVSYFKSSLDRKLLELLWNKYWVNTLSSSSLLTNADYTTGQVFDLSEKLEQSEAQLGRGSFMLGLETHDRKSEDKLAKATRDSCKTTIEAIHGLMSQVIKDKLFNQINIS

inhibition, active:
O=C(Nc1ccncc1)c1cc(-c2ccccn2)nc2ccc(Br)cc12 51.3%, CC(C)(C)C1C/C(=C/c2ccco2)C(=O)/C(=C/c2ccco2)C1 (stereo not drawn) 41.2%, C=CC(=O)Nc1ccc(Nc2ccnc(Nc3ccc(N4CCN(C)CC4)cc3)n2)cc1 103%, COc1cc(/C=C(\C#N)c2nc3ccccc3[nH]2)ccc1O 73.3%, Cc1ccc(N=C2NC(=O)/C(=C/C=C/c3ccco3)S2)cc1C 51.9%, O=C(CSc1nc2ccccc2c(=O)[nH]1)Nc1nc(-c2ccc(Br)cc2)cs1 55.8%, CCc1ccc(CNC(=O)CCc2nc(-c3cccs3)no2)cc1 90.8%, COc1ccc(NS(=O)(=O)c2ccc(C)c(C(=O)N(C)Cc3ccc(OC)cc3OC)c2)cc1 157%

inhibition, inactive:
C/C(CC(=O)N1CCN(C=O)CC1)=N\NC(=O)c1ccc(Br)cc1 -6.38%, COc1ccc(NC(=O)CSc2nnc(Cc3ccccc3)c(=O)n2N)cc1 2.76%, CCn1c(SCC(=O)Nc2ccc(Br)cc2)nc2sc3c(c2c1=O)CCN(C)C3 3.55%, COc1ccccc1NC(=O)CCSc1nnc(-c2ccc(O)cc2)o1 -8.49%, COc1ccc(CCN(Cc2cc3cccc(C)c3[nH]c2=O)C(=O)N2CCCC2)cc1OC 2.45%, Cc1ccccc1C(=O)NNC(=O)CN1C(=O)c2ccccc2C1=O 6.43%, O=C1CSC(c2ccc(Cl)cc2)N1 (stereo not drawn) -5.2%, CC(=O)c1nnn(-c2ccc(Cl)cc2C#N)c1C 0.92%, Cc1ccc([C@H]2C[C@H](O)[C@@H](n3cc(COC(=O)c4ccccc4)nn3)CN2CC2CCCCC2)cc1 -1.77%, Cc1ccc(-c2ccc(CN3C(C)C(=O)N(Cc4cn(CCC5OCCCO5)nn4)CCS3(=O)=O)cc2)cc1 (stereo not drawn) 0.07%, CC(C)C1CC2=C(C(=O)OC(C)(C)O2)C(c2ccc(F)cc2)O1 (stereo not drawn) 2.3%, CC(C)N1CCC(NC(=O)Nc2ccccc2)CC1 -2.66%, COC(=O)[C@@]12C[C@@H](CC(=O)NCc3cccc(C(F)(F)F)c3)C(=O)N(Cc3ccco3)C1=CCC(C)(C)C2 1.26%, CC(=O)Nc1ccc(C(=O)NNC(=O)CCCCC(=O)NNC(=O)c2ccc(NC(C)=O)cc2)cc1 2.24%, O=C(Cc1coc2ccc3ccccc3c12)NCc1cccs1 -8.34%, O=C1NC2(CCCCC2)N=C1c1ccccc1 -2.27%, O=C(Nc1ccc(Cl)c(Cl)c1)c1ccccc1NC(=O)C1CC=CCC1C(=O)O (stereo not drawn) -4.09%, CC(=O)Nc1cc(-c2ccc(N3CCN(C)CC3)cc2)cn2c(-c3ccc(F)cc3)cnc12 9.21%, CC1(C)CC(=O)C2=C(C1)NCN(CCCN1CCOCC1)C2 -5.59%, O=C(COC(=O)C1CCCCC1)Nc1ccc([N+](=O)[O-])cc1 -5.15%, O=S(=O)(Nc1ccc2ccccc2c1)N1CCCCC1 -1.67%, CN1CCN(c2ccc(S(=O)(=O)N3CCOCC3)cc2NC(=O)CCc2ccccc2)CC1 2.64%, Cn1c2c(c(=O)n(C)c1=O)[C@@H]1c3c(ccc4ccccc34)OC[C@@H]1CO2 0.02%, CC(=O)NS(=O)(=O)c1ccc(NC(=O)/C=C/c2ccccc2Cl)cc1 4.02%, COc1ccc(NS(=O)(=O)c2ccc(C)c(C(=O)NCC(c3cccs3)N3CCOCC3)c2)cc1 (stereo not drawn) 1.17%, Cc1nc([N+](=O)[O-])cn1CC(=O)Nc1ccc2c(c1)OCO2 -0.35%, CSCc1ccc(C(=O)Nc2cc(C)cc(C)c2)cc1 -3.14%, CCOc1c(Br)cc(/C=C2\C(=O)N(CCC#N)N=C2C)cc1OC 2.79%, CCCCCN(C(=O)CCC(=O)OCC(=O)NCc1ccc(OC)cc1)c1c(N)n(CCCC)c(=O)[nH]c1=O 4.14%, FC(F)(F)c1ccccc1Cc1c(-c2ccccc2)nc2c3ccccc3ccn12 3.57%, O=c1c2ccccc2c(-c2ccccc2)nn1-c1ccccn1 0.93%, O=C(Nc1ccc(C2CC2(Cl)Cl)cc1)c1cccc([N+](=O)[O-])c1 (stereo not drawn) -0.73%, CCCSc1nc2[nH]ncc2c(=O)[nH]1 0.78%, C=CCSc1nnc(Cn2c(=O)sc3ccccc32)n1C 7.9%, Cc1ccc(CNS(=O)(=O)c2ccc3c(c2)N(C)CCO3)cc1 -2.61%
